Key:
Format in all cases: functional
[1] = tested on: UO-31; experiment: Cytotoxicity against human UO31 cells assessed as cell growth at 10 uM after 48 hrs by SRB assay relative to control; details: UO-31, 48 h, read-out: Activity
Procedure, shortened: (§1)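 NCI single-dose primary screen: compound added at 1 × 10⁻⁵ M, cultures incubated 48 h. Protein stained with sulforhodamine B. Result given as percent growth of treated cells relative to untreated controls, where negative values mean cell kill.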

[2] = tested on: UO-31; experiment: Growth inhibition of human UO31 cells at 10 uM after 48 hrs by SRB assay relative to control; details: UO-31, 48 h, read-out: GI; procedure, shortened: as §1
[3] = tested on: HOP-62; experiment: Cytotoxicity against human HOP62 cells assessed as cell growth at 10 uM after 48 hrs by SRB assay relative to control; details: HOP-62, 48 h, read-out: Activity
Procedure, shortened: (§2)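 Single-dose NCI screen. Compound was added at 1 × 10^-5 M and cultures were incubated 48 h. End point was sulforhodamine B protein staining, reported as percent growth of treated cells versus untreated control cells.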

[4] = tested on: HOP-62; experiment: Growth inhibition of human HOP62 cells at 10 uM after 48 hrs by SRB assay relative to control; details: HOP-62, 48 h, read-out: GI; procedure, shortened: as §1
[5] = tested on: NCI-H322M; experiment: Cytotoxicity against human NCI-H322M cells assessed as cell growth at 10 uM after 48 hrs by SRB assay relative to control; details: read-out: Activity; procedure, shortened: as §2
[6] = tested on: IGROV-1; experiment: Growth inhibition of human IGROV1 cells at 10 uM after 48 hrs by SRB assay relative to control; details: IGROV-1, 48 h, read-out: GI; procedure, shortened: as §1
[7] = tested on: NCI-H522; experiment: Cytotoxicity against human NCI-H522 cells assessed as cell growth at 10 uM after 48 hrs by SRB assay relative to control; details: NCI-H522, 48 h, read-out: Activity; procedure, shortened: as §2
[8] = tested on: NCI-H522; experiment: Growth inhibition of human NCI-H522 cells at 10 uM after 48 hrs by SRB assay relative to control; details: NCI-H522, 48 h, read-out: GI; procedure, shortened: as §1
[9] = tested on: MCF7; experiment: Cytotoxicity against human MCF7 cells assessed as cell growth at 10 uM after 48 hrs by SRB assay relative to control; details: MCF7, 48 h, read-out: Activity; procedure, shortened: as §2
[10] = tested on: MCF7; experiment: Growth inhibition of human MCF7 cells at 10 uM after 48 hrs by SRB assay relative to control; details: MCF7, 48 h, read-out: GI; procedure, shortened: as §1
[11] = tested on: HOP-92; experiment: Cytotoxicity against human HOP92 cells assessed as cell growth at 10 uM after 48 hrs by SRB assay relative to control; details: HOP-92, 48 h, read-out: Activity; procedure, shortened: as §2
[12] = tested on: T47D; experiment: Cytotoxicity against human T47D cells assessed as cell growth at 10 uM after 48 hrs by SRB assay relative to control; details: read-out: Activity; procedure, shortened: as §1

Compound | growth at 10 µM [1] [%] | further results
O=C(CCc1nnc2sc(Nc3ccc(Cl)cc3)nn12)c1nc2ccccc2[nH]1 | 64.2 | inhibition of growth at 10 µM [2]: ≤ 32%
O=C(CCc1nnc2n1N=C(O)CS2)c1nc2ccccc2[nH]1 | 79.8 | 
N#CCc1nn2c(CCC(=O)c3nc4ccccc4[nH]3)nnc2s1 | 75.5 | 
O=C(CCc1nnc2sc(-c3ccc(O)cc3)nn12)c1nc2ccccc2[nH]1 | 67.7 | inhibition of growth at 10 µM [2]: ≤ 32%
CCOc1nn2c(CCC(=O)c3nc4ccccc4[nH]3)nnc2s1 |  | growth at 10 µM [3]: 28.7%; inhibition of growth at 10 µM [4]: ≤ 32%
C=Cc1nn2c(CCC(=O)c3nc4ccccc4[nH]3)nnc2s1 | 76.2 | 
COc1ccc(-c2nn3c(CCC(=O)c4nc5ccccc5[nH]4)nnc3s2)cc1 | 69.6 | 
O=C(CCc1nnc2sc(-c3ccccc3S)nn12)c1nc2ccccc2[nH]1 |  | growth at 10 µM [5]: 73.9%
O=C(CCc1nnc2sc(Cc3ccccc3Cl)nn12)c1nc2ccccc2[nH]1 | 63 | inhibition of growth at 10 µM [2]: ≤ 32%
O=C(CCc1nnc2sc(CS)nn12)c1nc2ccccc2[nH]1 | 79.4 | 
CCOC1=Nn2c(CCC(=O)c3nc4ccccc4[nH]3)nnc2SC1 | 80.3 | 
C/C=C\c1nn2c(CCC(=O)c3nc4ccccc4[nH]3)nnc2s1 | 54.9 | inhibition of growth at 10 µM [6]: ≤ 32%
O=C(CCc1nnc2sc(S)nn12)c1nc2ccccc2[nH]1 | 76.6 | 
O=C(CCc1nnc2sc(C(c3ccccc3)c3ccccc3)nn12)c1nc2ccccc2[nH]1 |  | growth at 10 µM [7]: 30.2%; inhibition of growth at 10 µM [8]: ≤ 32%
Nc1ccccc1-c1nn2c(CCC(=O)c3nc4ccccc4[nH]3)nnc2s1 |  | growth at 10 µM [9]: 62%; inhibition of growth at 10 µM [10]: ≤ 32%
O=C(CCc1nnc(S)o1)c1nc2ccccc2[nH]1 |  | growth at 10 µM [11]: 69.4%
O=C(CCc1nnc2sc(-c3ccccc3O)nn12)c1nc2ccccc2[nH]1 | 51.3 | inhibition of growth at 10 µM [6]: ≤ 32%
Cc1nn2c(CCC(=O)c3nc4ccccc4[nH]3)nnc2s1 |  | growth at 10 µM [12]: 84.2%
NCCCc1nn2c(CCC(=O)c3nc4ccccc4[nH]3)nnc2s1 | 73.8 | 
O=C(CCc1nnc2sc(COc3ccccc3)nn12)c1nc2ccccc2[nH]1 | 64.3 | inhibition of growth at 10 µM [2]: ≤ 32%
O=C(CCc1nnc2sc(CCl)nn12)c1nc2ccccc2[nH]1 | 83.9 | 
O=C(CCc1nnc2sc(CCCl)nn12)c1nc2ccccc2[nH]1 | 80.1 | 
O=C(CCc1nnc2n1N=C(Cl)CS2)c1nc2ccccc2[nH]1 | 78.9 | 
NC1=Nn2c(CCC(=O)c3nc4ccccc4[nH]3)nnc2SC1 | 80.4 | 
